{
  "source": "paper PMC2652733",
  "about": "(Bioconjugate chemistry, 2009)",
  "key": {"[1]": {"system": "RIF tumors", "test": "In vivo photosensitizing", "design": "species or system C3H mice"}, "[2]": {"system": "RIF tumor cells", "test": "In vitro photosensitizing efficacy", "type": "cell-based", "settings": "for in vitro photosensitizing ability: lower light and drug doses, RIF cells; for in vitro photosensitizing ability (comparative): 24 h post-incubation, light dose 6.0 J/cm^2, drug concentration 1.0 μM and higher, 700 nm", "how_it_was_run": "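RIF cells were grown in α-MEM with 10% FCS and plated at 5 × 10³ cells/well overnight. Test compound was added at varied concentrations for 24 h at 37°C in the dark, then replaced with drug-free medium. Cells were irradiated with a 700 nm dye laser (3.2 mW/cm², 0-6 J/cm²) and kept 48 h in the dark. MTT was added for 4 h, followed by DMSO and a 560 nm read. Survival was expressed as % of the drug-no-light control, with 4 replicate wells.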"}, "[3]": {"test": "Biodistribution of 124I-labeled compounds", "type": "in vivo, C3H mice bearing RIF tumors", "how_it_was_run": "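RIF cells (3 × 10⁵ in 30 μl complete α-MEM) were implanted s.c. in the axilla of C3H mice and grown to 4-5 mm diameter (~5 days). The 124I-labelled test compound, in saline with 10% ethanol, was given via tail vein at 50-200 μCi. Thyroid uptake was not blocked. 3-4 mice per time point were killed at 24-96 h. Organs, blood and tail were weighed and gamma-counted, giving %ID/g.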"}, "[4]": {"settings": "dose 2μmol/kg, 705 nm, 135 J/cm^2, 75 mW/cm^2"}, "[5]": {"settings": "24h PI, C3H mice bearing RIF tumors, i.v. 50-200 uCi"}},
  "data": [
    {"compound": "CCc1c(C)c2cc3nc(cc4[nH]c(c5c6nc(cc1[nH]2)C(C)=C6C(=O)C5)[C@@H](CCC(=O)OC)[C@@H]4C)C(C)=C3C(C)OCc1cccc(I)c1", "note": "(stereo partly shown) [compound 1, 3-{1’- (3-iodobenzyloxy)ethyl}pyropheophorbide-a methyl ester]", "values": [
      {"measurement": "mice tumor free on day 60", "setting": "[1]; dose 1.5 μmol/kg i.v., 665 nm, 135 J/cm^2, 75 mW/cm^2 at 24 h post injection, 5 mice/group", "value": "4/5"}
    ]},
    {"compound": "CCCCCCN1C(=O)C2=C(C)c3cc4[nH]c(cc5nc(cc6[nH]c(c(c2n3)C1=O)[C@@H](CCC(=O)OC)[C@@H]6C)C(C)=C5C(C)OCc1cccc(I)c1)c(C)c4CC", "note": "(stereo partly shown) [compound 4, 3-{1’- (3-iodobenzyloxy)ethyl}purpurin-18-N-hexylimide methyl ester]", "values": [
      {"measurement": "in vitro photosensitizing ability", "setting": "[2]", "value": "ineffective"},
      {"measurement": "toxicity after PDT treatment", "setting": "[1]; [4]", "value": "toxic and all mice died within 24 h PDT treatment"}
    ]},
    {"compound": "CCCCCCOC(C)C1=C(C)c2cc3[nH]c(c4c5nc(cc6[nH]c(cc1n2)c(C)c6CC)C(C)=C5C(=O)N(Cc1cccc(I)c1)C4=O)[C@@H](CCC(=O)OC)[C@@H]3C", "note": "(stereo partly shown) [compound 5, 3-{1’- (Hexyloxy)ethyl}purpurin-18-N-(3-iodo)benzylimide methyl ester]", "values": [
      {"measurement": "in vitro photosensitizing ability (comparative)", "setting": "[2]", "value": "more effective than the structural isomer 4"},
      {"measurement": "in vitro photosensitizing ability", "setting": "[2]", "value": "ineffective"},
      {"measurement": "in vivo PDT activity", "setting": "[1]; [4]", "value": "did not show any significant activity"},
      {"measurement": "in vivo PDT activity", "setting": "[1]; doses 2.5 and 3.0 μmol/kg, 705 nm, 135 J/cm^2, 75 mW/cm^2", "value": "quite effective"}
    ]},
    {"compound": "CCc1c(C)c2cc3nc(cc4[nH]c(c5c6nc(cc1[nH]2)C(C)=C6C(=O)N(Cc1cccc(I)c1)C5=O)[C@@H](CCC(=O)OC)[C@@H]4C)C(C)=C3C(C)OC", "note": "(stereo partly shown) [compound 10, 3-{1’- (methoxy)ethyl}purpurin-18-N-(3-iodo)benzylimide methyl ester]", "values": [
      {"measurement": "in vitro photosensitizing ability (comparative)", "setting": "[2]", "value": "enhanced efficacy over the isomers 4 and 5"},
      {"measurement": "in vivo PDT efficacy, fold less effective over the lead compound 1", "setting": "[1]; 705 nm (10), 135 J/cm^2, 75 mW/cm^2, 24 h post-injection", "value": "at least 1.5 fold"},
      {"measurement": "in vivo PDT activity compared with hexyl ether analog 5", "setting": "[1]; doses of 1.0 and 2.5 mmol/kg, 705 nm, 135 J/cm^2, 75 mW/cm^2, 24 h post-injection", "value": "enhanced activity"},
      {"measurement": "tumor uptake (abstract statement)", "setting": "[3]; methyl ether analog versus purpurinimide 5", "value": "improved tumor uptake"}
    ]},
    {"compound": "^124I- labeled analog of 3-{1’- (3-iodobenzyloxy)ethyl}purpurin-18-N-hexylimide methyl ester [compound 8]", "values": [
      {"measurement": "liver uptake in comparison of the 124I-analog of pyropheophorbide 1", "setting": "[3]; [5]", "value": 32, "unit": "fold"},
      {"measurement": "spleen uptake in comparison of the 124I-analog of pyropheophorbide 1", "setting": "[3]; [5]", "value": 85, "unit": "fold"}
    ]}
  ]
}
